From PubChem
Only some compounds are listed: those with a hit (about 1.2% of all), similar ones and a draw of the others.
G6PDH counter: L. mesenteroides G6PDH inhibitors, counter-screen for G6PDH-coupled screening assays, biochemical, Leuconostoc mesenteroides enzyme | glucose-6-phosphate dehydrogenase [Leuconostoc mesenteroides] | Purified L. mesenteroides G6PDH, diaphorase/resazurin coupled fluorescence, 45 min | inhibition, % at 5 µM | hit rate 0.12% among 200,000; in the data active = inhibition above about 50%
Tb hexokinase: Trypanosoma brucei hexokinase 1 inhibitors, primary screen, biochemical, G6PDH-coupled NADH absorbance, MLSCN library. hexokinase 1 [Trypanosoma brucei]. recombinant TbHK1, G6PDH-coupled NADH A340. inhibition, % at 10 µM. hit rate 0.11% among 220,000;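 active = inhibition of 50% or more in the single-dose primary screen; inactive = inhibition below 50%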
HKDC1 inhibitor: HKDC1 hexokinase inhibitors, primary screen, biochemical, fluorescence, uHTS; Q2TB90; recombinant HKDC1, G6PDH/diaphorase resazurin coupled fluorescence; inhibition, % at 20 µM; hit rate 0.16% among 340,000; AID 493160, 2011;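 active = inhibition above about 35% when tested at 20 µM, limit read from the data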;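 also: plate controls were DMSO wells with enzyme for no effect and DMSO wells lacking enzyme for full effect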
Target sequence (Q2TB90 whole entry, looked up): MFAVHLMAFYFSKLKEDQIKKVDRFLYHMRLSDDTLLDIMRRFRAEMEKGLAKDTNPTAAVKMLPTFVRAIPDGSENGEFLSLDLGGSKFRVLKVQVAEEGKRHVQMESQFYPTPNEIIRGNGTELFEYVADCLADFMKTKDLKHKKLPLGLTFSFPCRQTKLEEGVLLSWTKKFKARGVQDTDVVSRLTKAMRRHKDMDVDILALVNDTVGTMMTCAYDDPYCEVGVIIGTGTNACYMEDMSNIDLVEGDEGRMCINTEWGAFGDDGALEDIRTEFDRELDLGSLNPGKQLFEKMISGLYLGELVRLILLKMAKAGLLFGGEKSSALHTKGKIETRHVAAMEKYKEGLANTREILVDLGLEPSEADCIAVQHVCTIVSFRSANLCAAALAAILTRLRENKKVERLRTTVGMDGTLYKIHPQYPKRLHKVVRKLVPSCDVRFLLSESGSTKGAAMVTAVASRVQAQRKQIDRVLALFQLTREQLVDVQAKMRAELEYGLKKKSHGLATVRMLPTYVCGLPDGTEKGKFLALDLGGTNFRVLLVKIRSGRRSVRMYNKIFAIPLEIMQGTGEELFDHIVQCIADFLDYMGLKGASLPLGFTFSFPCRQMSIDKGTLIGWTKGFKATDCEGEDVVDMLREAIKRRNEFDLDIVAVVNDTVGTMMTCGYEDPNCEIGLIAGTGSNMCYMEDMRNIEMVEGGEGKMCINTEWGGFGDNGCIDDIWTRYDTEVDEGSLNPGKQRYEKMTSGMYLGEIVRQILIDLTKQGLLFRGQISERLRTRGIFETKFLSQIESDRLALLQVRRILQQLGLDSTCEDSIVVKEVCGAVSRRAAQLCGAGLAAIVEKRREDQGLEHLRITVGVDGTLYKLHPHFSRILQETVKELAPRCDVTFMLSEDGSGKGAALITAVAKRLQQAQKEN
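Test system: recombinant HKDC1 (HK5) hexokinase enzyme, produced in-house; Amount: enzyme 5 µg/mL final; Buffer or medium: Tris pH 8.0 buffer with MgCl2, Tween-20, BSA, BME; Reagent: glucose and ATP substrates; Doses: 20 µM test compound, 1% DMSO; Incubation: 90 min reaction incubation at room temperature, dark; Detection: resorufin fluorescence at 613 nm.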
PfGluPho inh: PfG6PD enzyme inhibitors, primary screen, biochemical, fluorescence intensity, uHTS; PfGluPho enzyme, NADPH resazurin-diaphorase fluorescence; glucose-6-phosphate dehydrogenase-6-phosphogluconolactonase (Plasmodium falciparum 3D7); hit rate 0.78% among 350,000; inhibition, % at 20 µM;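 active = inhibition reaching at least a set limit at 20 µM in the primary screen, cut at about 59% in these data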;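 also: 0% = DMSO wells with substrate and 100% = DMSO wells lacking glucose-6-phosphate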
Diaph inh CS: diaphorase inhibitors and chemical oxidizers, primary screen, counter-screen for diaphorase-coupled primary assays, biochemical, uHTS, resorufin fluorescence. diaphorase resazurin-to-resorufin fluorescence, NADH, 16 min; bacterial (C. kluyveri) enzyme, not human. inhibition, % at 20 µM. hit rate 0.69% among 190,000;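 active = primary screen inhibition at 20 µM above a set limit, cut at about 50% in these data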;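 also: plate controls were DMSO with full reaction for no effect and wells lacking NADH for full effect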
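Detection: fluorescence of resorufin formed from resazurin, Ex 544/Em 590 nm; test system: Clostridium kluyveri diaphorase enzyme; amount: 0.14 U/mL diaphorase, enzyme working solution; times: 16-min room-temperature incubation before reading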
PfGluPho conf: PfG6PD inhibitors, hit retest, confirmation, biochemical, fluorescence intensity, single concentration; shares compounds with PfGluPho inh; recombinant PfGluPho, NADPH-diaphorase-resazurin fluorescence; inhibition, % at 20 µM; hit rate 34% among 2,400;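 active = inhibition of at least 50% at 20 µM in any single replicate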;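 also: 0% = DMSO with substrate and 100% = DMSO lacking glucose-6-phosphate substrate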
Diaphorase 10uM: diaphorase inhibitors and chemical oxidizers, confirmation, counter-screen for P. falciparum G6PD inhibitor project, biochemical, fluorescence intensity, 10 µM NADPH; shares compounds with PfGluPho inh; diaphorase-coupled resazurin reduction, NADPH 10 uM; inhibition, % at 20 µM; hit rate 39% among 820;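 active = average inhibition reaching 50% or more with the compound at 20 µM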;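 also: resorufin red fluorescence formed as diaphorase reduces resazurin using NADPH; 0% = DMSO with enzyme and 100% = DMSO without enzyme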
Diaphorase 30uM: diaphorase inhibitors and chemical oxidizers, confirmation, counter-screen for P. falciparum G6PD inhibitor project, biochemical, fluorescence intensity, 30 µM NADPH; hit rate 29% among 820; inhibition, % at 20 µM; Diaphorase/resazurin coupled assay, resorufin fluorescence; shares compounds with PfGluPho inh;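 active = inhibition averaging 50% or more, tested at 20 µM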;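 also: 0% = DMSO with enzyme and 100% = DMSO wells lacking diaphorase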
Numbers without * were called inactive; / = not tested or not shown.

SMILES	G6PDH counter	Tb hexokinase	HKDC1 inhibitor	PfGluPho inh	Diaph inh CS	PfGluPho conf	others
O=C(NCc1nnnn1-c1ccc(F)cc1)c1cc2ccccc2o1	/	/	/	-4	/	/
CC(C)C(OC(=O)/C=C/c1ccc2c(c1)OCO2)C(=O)NC(N)=O (stereo not drawn)	19	-10	-2	1	1	/
C[C@](N)(Cc1ccc(O)c(O)c1)C(=O)O	46	9	-2	32	46	/
COC(=O)/C(=N/Nc1ccc(C)cc1)N1CCCc2ccccc21	8	-9	21	76*	18	29
CCn1c(N)c(C(=O)NCc2ccc3c(c2)OCO3)sc1=S	2	-26	-1	74*	13	33
O=C(NC1CCCC1)C(c1ccccn1)N(C(=O)c1csnn1)c1ccccc1Cl (stereo not drawn)	/	/	-6	-13	/	/
COc1ccccc1C(=O)N=c1sc2c(C)ccc(OC)c2n1C	/	-40	2	63*	/	10
CN1CC(=O)N(CC(=O)Nc2ccc(N(C)C)cc2)c2ccccc2C1=O	7	1	4	63*	1	6
O=C(CCC(=O)Nc1ccc(Cl)cc1Cl)N/N=C/c1ccc([N+](=O)[O-])o1	19	-23	0	62*	25	45
COc1cccc(Nc2ccccc2C(=O)O)c1	4	2	-2	-18	16	/
O=C(NCCc1ccccc1)C(c1cccs1)N(C(=O)c1csnn1)C1CC1 (stereo not drawn)	-7	-3	-6	-4	14	/
COc1ccc(Br)cc1/C=N/NC(=O)c1ccc2nc[nH]c2c1	/	/	-4	2	/	/
COc1ccc(CN2C(=O)C(CC(=O)NCCCN(C)C)CC(C(=O)N(C)C)=C2C)cc1 (stereo not drawn)	/	/	/	4	/	/
CC(OC(=O)CCN=C1NS(=O)(=O)c2ccccc21)C(=O)Nc1ccc(N(C)C)cc1 (stereo not drawn)	/	/	5	70*	/	5
CCCCCCCCCCCCCCCC[N+](C)(C)CCN(Cc1ccc(OC)cc1)c1ncccn1	/	/	-5	64*	/	14
COc1ccc(CN(C)C(=O)C2CCN(C(=O)Nc3ccccc3)CC2)cc1	/	/	-4	-1	/	/
O=C(CCc1ccc(S(=O)(=O)N2CCOCC2)cc1)N/N=C/c1ccc(O)c(O)c1O	10	28	23	68*	71*	60*	Diaphorase 10uM=33;Diaphorase 30uM=43
COc1cc(/C=C2\SC(N)=NC2=O)cc(Cl)c1O	/	/	16	23	/	/
NC(=S)N/N=C/c1ccc(-n2nncc2-c2ccc(Cl)cc2)cc1	/	/	8	73*	/	22
Cc1cccc(C(=O)Nc2sc3c(c2C(=O)O)CCCC3)c1	/	/	6	80*	/	53*	Diaphorase 10uM=47;Diaphorase 30uM=29
Cc1ccsc1/C=N/N=C/c1sccc1C	/	/	-3	13	/	/
COc1cccc(NC(=O)c2cncs2)c1	/	/	-6	-1	/	/
CCOc1cc(/C=C2\C(=N)N3N=C(C)SC3=NC2=O)ccc1OCCOc1cccc(OC)c1	/	/	6	7	/	/
CC(Nc1cccc([N+](=O)[O-])c1)C(=O)Nc1ccc(S(=O)(=O)N2CCCC2)cc1 (stereo not drawn)	/	/	3	13	/	/
CCN(C(=O)COC(=O)CSc1ccc([N+](=O)[O-])cc1)C1CCS(=O)(=O)C1 (stereo not drawn)	/	/	0	60*	/	1
Cc1ccc(N2CC(C(=O)OCC(=O)c3ccc([N+](=O)[O-])cc3)CC2=O)cc1 (stereo not drawn)	/	/	-2	60*	/	57*	Diaphorase 10uM=-9;Diaphorase 30uM=-2
